Experimental data from different studies.
Each line is one published result; the experiments were not run side by side.
Target: Mitogen-activated protein kinase kinase kinase 14 (MAP3K14, Homo sapiens, UniProt Q99558)

SMILES | assay | setting | remaining binding
N[C@@H]1CCN(c2nccc(-c3cnn4ncccc34)n2)C1 | binding | 1 µM | 91%
CN1CCN(c2cnc3c(C4CCN(C(=O)c5ccc(OC(F)(F)F)cc5N)CC4)ncnc3c2)CC1 | cell-free assay, competition with immobilised ligand | 1 µM | 100%
O=C(Nc1c[nH]nc1C(=O)NC1CCNCC1)c1cc(F)cc(F)c1 | binding, competition with immobilised ligand | 1 µM | 100%
Nc1ncc2c(n1)-c1c([nH]c3ccc(C#CC4CC4)cc13)CCCC2 | binding, competition with immobilised ligand | 1 µM | 73%
O=C(NS(=O)(=O)c1ccc(NCC2CCOCC2)c([N+](=O)[O-])c1)c1ccc(N2CCN(Cc3ccc(C(F)(F)F)cc3-c3ccc(Cl)cc3)CC2)cc1Oc1cnc2[nH]ccc2c1 | cell-free assay, competition with immobilised ligand | 1 µM | 65%
c1cnn2ncc(-c3ccnc(N4CCC45COC5)n3)c2c1 | binding, competition with immobilised ligand | 1 µM | 44%
CC(=O)N1CCC(c2ccc(C(=O)NC(=N)N)cc2C(F)(F)F)CC1 | cell-free assay, competition with immobilised ligand | 1 µM | 100%
c1cncc(-c2cccc(Nc3nccc(NC4CCCCC4)n3)c2)c1 | binding, competition with immobilised ligand | 10 µM | 96%
CNC(=O)[C@@H]1CC[C@@H](n2c(-c3ccc4cnccc4c3)nc3ccc(C(=O)NCc4cccc(C(N)=O)c4)cc32)C1 | binding, competition with immobilised ligand | 1 µM | 100%
CCCCN(CCCC)C(=O)CN1C[C@H](c2cc(OC)c3c(c2)OCO3)[C@@H](C(=O)O)[C@@H]1CC(C)(C)CCC | cell-free assay, competition with immobilised ligand | 1 µM | 100%
Cc1cnn2ncc(-c3ccnc(N(C)C)n3)c2c1 | binding | 1 µM | 80%
COc1cnc(Nc2cccc(S(N)(=O)=O)c2)nc1N1CCN(c2ccccc2)CC1 | binding, competition with immobilised ligand | 1 µM | 96%
CN(c1ccnc(CNc2nc(Nc3ccc4c(c3)CC(=O)N4)ncc2C(F)(F)F)n1)S(C)(=O)=O | cell-free assay, competition with immobilised ligand | 1 µM | 65%
C[C@H]1CCN(c2nccc(-c3cnn4ncccc34)n2)C1 | binding, competition with immobilised ligand | 1 µM | 82%
O=C(NCCCN1CCOCC1)c1ccc(Nc2nccc(-c3cc4ccccc4s3)n2)cc1 | binding, competition with immobilised ligand | 1 µM | 87%
CC1CCCN1c1nccc(-c2cnn3ncccc23)n1 (centres unmarked) | binding, competition with immobilised ligand | 1 µM | 100%
O=C(NCCCN1CCOCC1)c1ccc(Nc2ncc(Cl)c(-c3ccc(Cl)s3)n2)cc1 | binding, competition with immobilised ligand | 1 µM | 49%
CNCc1ccccc1-c1csc([C@@H](C)Nc2nc(C)nc3cc(OC)c(OC)cc23)c1 | cell-free assay, competition with immobilised ligand | 1 µM | 93%
CN(c1nccc(-c2cnn3ncccc23)n1)C1CC1 | binding | 1 µM | 100%
O=C(c1ccc(Nc2nccc(-c3cc4ccccc4s3)n2)cc1)N1CCC(N2CCCC2)CC1 | binding, competition with immobilised ligand | 1 µM | 59%
